Reference: ChEMBL document CHEMBL3351252, “Design, synthesis, and structure-activity relationship studies of a series of [4-(4-carboxamidobutyl)]-1-arylpiperazines: insights into structural features contributing to dopamine D3 versus D2 receptor subtype selectivity” (J Med Chem, 2014)
Active and inactive are the calls of the source. The rule behind the calls is not given here.

Tests used:
D(2) dopamine receptor [1] = target: T1, D(2) dopamine receptor (Homo sapiens, UniProt P14416); assay: Displacement of [125I]IABN from human D2LR expressed in HEK293 cell membranes by gamma counting method
D(3) dopamine receptor [2] = target: T2, D(3) dopamine receptor (Homo sapiens, UniProt P35462); assay: Displacement of [125I]IABN from human D3R expressed in HEK293 cell membranes by gamma counting method
Homo sapiens [3] = species: Homo sapiens; assay: Selectivity index, ratio of Ki for human D2LR to Ki or human D3R
D(2) dopamine receptor [4] = target: T1, D(2) dopamine receptor; assay: Inverse agonist activity at human D2LR expressed in CHO-K1 cells assessed as inhibition of basal activity by beta-galactosidase based beta-arrestin recruitment assay; assay type: cell-based
Outline: (§1)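 CHO-K1 cells expressing human D2L receptor, β-arrestin/β-galactosidase fragment-complementation assay. Cells plated 2500/well and grown 48 h at 37 °C. Test compounds given at 11 half-log points from 5 μM, 120 min at 37 °C. Detection reagent added and chemiluminescence read. Results given as % stimulation or inhibition of basal luminescence. Compounds counterscreened for β-gal inhibition.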

D(2) dopamine receptor [5] = target: T1, D(2) dopamine receptor; assay: Antagonist activity against human D2LR expressed in CHOK1 cells assessed as inhibition of pergolide-induced beta-arrestin translocation by beta-galactosidase based beta-arrestin recruitment assay; assay type: cell-based, CHO-K1
D(3) dopamine receptor [6] = target: T2, D(3) dopamine receptor; assay: Antagonist activity against D3R in human U2OS cells assessed as inhibition of (+)-PD128907-induced beta-arrestin translocation by beta-galactosidase based beta-arrestin recruitment assay; assay type: cell-based
Homo sapiens [7] = species: Homo sapiens; assay: Selectivity index, ratio of IC50 for human D2LR to IC50 for human D3R by beta-galactosidase based beta-arrestin recruitment assay
D(2) dopamine receptor [8] = target: T1, D(2) dopamine receptor; assay: Agonist activity at human D2LR expressed in CHO-K1 cells assessed as stimulation of basal activity by beta-galactosidase based beta-arrestin recruitment assay; assay type: cell-based; outline: as §1
D(2) dopamine receptor [9] = target: T1, D(2) dopamine receptor; assay: Agonist activity against human D2R expressed in HEK293 cells assessed as inhibition of forskolin-induced adenyl cyclase activity at 10 times Ki relative to quinpirole; assay type: functional, cell-based
Outline: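 Whole HEK 293 cells expressing human D2R, prelabelled with [2,8-3H]adenine for 75 min at 37 °C, then given 0.1 mM IBMX. […] Stopped with TCA. [3H]cAMP separated on Dowex/alumina. Inhibition normalized to 1 μM quinpirole. Mean ± SEM of ≥3 experiments.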

D(2) dopamine receptor [10] = target: T1, D(2) dopamine receptor; assay: Agonist activity at human D2R expressed in CHO cells assessed as stimulation of mitogenesis at 10 uM after 24 hrs by [3H]thymidine uptake assay relative to quinpirole; assay type: cell-based
Outline: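 CHOp-D2 cells grown 48–72 h, then serum-starved 24 h. Exposed to 10 μM compound in serum-free α-MEM for 24 h at 37 °C. Pulsed 2 h with 0.25 μCi [3H]thymidine, trypsinized, filtered and counted. Stimulation expressed relative to maximal quinpirole. Two independent experiments.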

D(2) dopamine receptor [11] = target: T1, D(2) dopamine receptor; assay: Antagonist activity against human D2R expressed in CHO cells assessed as inhibition of quinpirole-induced mitogenesis after 24 hrs by [3H]thymidine uptake assay; assay type: cell-based
Outline: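 Serum-starved CHOp-D2 or CHOp-D3 cells given serial dilutions of test compound plus quinpirole (30 nM final). Incubated at 37 °C for 24 h (D2) or 16 h (D3). Then 2 h [3H]thymidine pulse, filtration and counting.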

D(3) dopamine receptor [12] = target: T2, D(3) dopamine receptor; conditions: CHO, 1 uM
D(2) dopamine receptor [13] = target: T1, D(2) dopamine receptor; conditions: CHO, 1 uM
D(2) dopamine receptor [14] = target: T1, D(2) dopamine receptor; assay: Displacement of [125I]IABN from wild type human D2R expressed in HEK293 cell membranes by gamma counting method
D(3) dopamine receptor [15] = target: T2, D(3) dopamine receptor; assay: Displacement of [125I]IABN from wild type human D3R expressed in HEK293 cell membranes by gamma counting method
Outline: (§2)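 Membranes from HEK 293 cells stably expressing receptor, prepared in 50 mM Tris-HCl pH 7.4/10 mM EDTA/150 mM NaCl and stored at −80 °C. […] Nonspecific binding defined with 2 μM (+)-butaclamol. Filtered, gamma counted. IC50 from single-site nonlinear regression, converted to Ki.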

D(3) dopamine receptor [16] = target: D(3) dopamine receptor (Homo sapiens, UniProt P35462, E90A); assay: Displacement of [125I]IABN from human D3R E90A mutant expressed in HEK293 cell membranes by gamma counting method; outline: as §2
D(3) dopamine receptor [17] = target: T2, D(3) dopamine receptor; assay: Displacement of [125I]IABN from chimeric human D3 receptor possessing extracellular loop II of D2 receptor expressed in HEK293 cell membranes by gamma counting method; outline: as §2
D(3) dopamine receptor [18] = target: D(3) dopamine receptor (Homo sapiens, UniProt P35462, E90Q); assay: Displacement of [125I]IABN from human D3R E90Q mutant expressed in HEK293 cell membranes by gamma counting method; outline: as §2
D(2) dopamine receptor [19] = target: T1, D(2) dopamine receptor; conditions: CHO-K1, 500 nM
D(3) dopamine receptor [20] = target: D(3) dopamine receptor (Homo sapiens, UniProt P35462, S182I); assay: Displacement of [125I]IABN from human D3R S182I mutant expressed in HEK293 cell membranes by gamma counting method; outline: as §2
D(2) dopamine receptor [21] = target: T1, D(2) dopamine receptor; assay: Displacement of [125I]IABN from chimeric human D2 receptor possessing extracellular loop II of D3 receptor expressed in HEK293 cell membranes by gamma counting method
D(3) dopamine receptor [22] = target: T2, D(3) dopamine receptor; conditions: CHO, 10 uM
D(3) dopamine receptor [23] = target: T2, D(3) dopamine receptor; assay: Inverse agonist activity at D3R in human U2OS cells assessed as inhibition of basal activity at 500 nM by beta-galactosidase based beta-arrestin recruitment assay; assay type: cell-based

T1 sequence (P14416 whole entry): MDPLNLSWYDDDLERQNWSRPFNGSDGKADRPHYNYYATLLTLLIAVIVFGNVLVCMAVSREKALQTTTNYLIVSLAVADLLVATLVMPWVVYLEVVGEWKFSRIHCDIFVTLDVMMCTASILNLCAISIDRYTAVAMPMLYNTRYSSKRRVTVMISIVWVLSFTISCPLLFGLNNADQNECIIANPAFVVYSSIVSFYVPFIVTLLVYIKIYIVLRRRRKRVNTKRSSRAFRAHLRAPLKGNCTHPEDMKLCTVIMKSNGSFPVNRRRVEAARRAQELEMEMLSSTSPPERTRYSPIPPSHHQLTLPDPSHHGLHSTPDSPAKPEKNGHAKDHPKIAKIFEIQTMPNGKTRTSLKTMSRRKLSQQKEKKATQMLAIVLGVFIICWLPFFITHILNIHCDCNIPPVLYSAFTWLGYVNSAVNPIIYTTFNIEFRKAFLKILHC
T2 sequence (P35462 whole entry): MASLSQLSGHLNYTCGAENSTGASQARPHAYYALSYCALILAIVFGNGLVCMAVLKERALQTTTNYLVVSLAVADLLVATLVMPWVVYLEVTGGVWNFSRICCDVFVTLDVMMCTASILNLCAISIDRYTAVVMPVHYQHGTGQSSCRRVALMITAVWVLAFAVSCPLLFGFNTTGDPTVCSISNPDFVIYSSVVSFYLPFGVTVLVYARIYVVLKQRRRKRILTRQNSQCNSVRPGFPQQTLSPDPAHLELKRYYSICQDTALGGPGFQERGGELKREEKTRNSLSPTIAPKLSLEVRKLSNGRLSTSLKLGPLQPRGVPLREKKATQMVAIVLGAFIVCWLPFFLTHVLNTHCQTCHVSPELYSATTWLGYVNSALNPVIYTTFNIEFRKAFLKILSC
Sequence of D(3) dopamine receptor (Homo sapiens, UniProt P35462, E90A) (P35462 as listed by the source E90A): as the sequence (P35462 whole entry) above, with G9S, E90A counted along it
Sequence of D(3) dopamine receptor (Homo sapiens, UniProt P35462, E90Q) (P35462 as listed by the source E90Q): as the sequence (P35462 whole entry) above, with G9S, E90Q counted along it
Sequence of D(3) dopamine receptor (Homo sapiens, UniProt P35462, S182I) (P35462 as listed by the source S182I): as the sequence (P35462 whole entry) above, with G9S, S182I counted along it

SMILES	Ki (D(2) dopamine receptor [1]) [nM]	Ki (D(3) dopamine receptor [2]) [nM]	Ratio Ki (Homo sapiens [3])	inhibition (D(2) dopamine receptor [4])	IC50 (D(2) dopamine receptor [5]) [nM]	IC50 (D(3) dopamine receptor [6]) [nM]	Ratio IC50 (Homo sapiens [7])	Activity (D(2) dopamine receptor [8])	inhibition (D(2) dopamine receptor [9]) [%]	other results
Cc1nc(N2CCN(CCCCNC(=O)c3cn4ccccc4n3)CC2)cc(C(F)(F)F)n1	24900	2010	12	–	–	–	–	–	–	–
O=C(NCCCCN1CCN(c2ccc3ccccc3n2)CC1)c1cn2ccccc2n1	1560	77	20	–	–	–	–	–	–	–
CC(C)(C)c1cc(N2CCN(CCCCNC(=O)c3cn4ccccc4n3)CC2)nc(C(C)(C)C)n1	–	–	19	–	–	–	–	–	–	–
O=C(NCCCCN1CCN(c2cccc(C(F)(F)F)c2)CC1)c1cn2ccccc2n1	162	2.9	56	inactive	60	1.8	33	inactive	32	–
CC(C)(C)c1nc(N2CCN(CCCCNC(=O)c3cc4ccccc4[nH]3)CC2)cc(C(F)(F)F)n1	913	11	83	inactive	418	5.6	75	inactive	–	–
CC(C)(C)c1nc(N2CCN(CCCCNC(=O)c3sc4ncccc4c3N)CC2)cc(C(F)(F)F)n1	481	35	14	–	–	–	–	–	–	–
N#Cc1cc(N2CCN(CCCCNC(=O)c3cn4ccccc4n3)CC2)cc(C(F)(F)F)c1	191	6.4	30	–	–	–	–	–	–	–
COc1ccccc1N1CCN(CCCCNC(=O)c2cn3ccccc3n2)CC1	19	3.5	5.4	inactive	6.6	0.7	9.4	inactive	25	Activity (D(2) dopamine receptor [10]): < 20%; IC50 (D(2) dopamine receptor [11]): 26 nM
Cc1cc(N2CCN(CCCCNC(=O)c3cn4ccccc4n3)CC2)nc(C(F)(F)F)n1	3650	148	25	–	–	–	–	–	–	–
O=C(NCCCCN1CCN(c2ccnc3ccccc23)CC1)c1cn2ccccc2n1	–	20	29	inactive	161	52	3.1	inactive	1.4	–
O=C(NCCCCN1CCN(c2cccc(Cl)c2Cl)CC1)c1cn2ccccc2n1	12	0.3	40	inactive	91	0.2	455	inactive	45	Activity (D(2) dopamine receptor [10]): < 20%; inhibition (D(3) dopamine receptor [12]): < 30%; inhibition (D(2) dopamine receptor [13]): < 30%; IC50 (D(2) dopamine receptor [11]): 55 nM
CN(C)Cc1c(C(=O)NCCCCN2CCN(c3cc(C(F)(F)F)nc(C(C)(C)C)n3)CC2)nc2ccccn12	–	–	10	inactive	–	–	30	inactive	8.9	Ki (D(2) dopamine receptor [14]): 191 nM; Ki (D(3) dopamine receptor [15]): 9.1 nM; Ki (D(3) dopamine receptor [16]): 16 nM; Ki (D(3) dopamine receptor [17]): 27 nM; Ki (D(3) dopamine receptor [18]): 19 nM; inhibition (D(2) dopamine receptor [19]): < 30%; Ki (D(3) dopamine receptor [20]): 16 nM; Ki (D(2) dopamine receptor [21]): 72 nM
CC(C)(C)c1nc(N2CCN(CCCCNC(=O)[C@H]3CC[C@H](c4ccccc4)CC3)CC2)cc(C(F)(F)F)n1	–	–	–	inactive	–	–	–	inactive	–	inhibition (D(3) dopamine receptor [22]): 40%; inhibition (D(3) dopamine receptor [12]): < 30%; inhibition (D(2) dopamine receptor [13]): < 30%
CC(C)(C)c1nc(N2CCN(CCCCNC(=O)c3cc4cccnc4s3)CC2)cc(C(F)(F)F)n1	683	32	21	–	–	–	–	–	–	–
O=C(NCCCCN1CCN(c2ccccc2)CC1)c1cn2ccccc2n1	178	10	18	–	–	–	–	–	–	–
O=C(NCCCCN1CCN(c2ncnc3ccccc23)CC1)c1cn2ccccc2n1	–	–	4.5	inactive	248	409	0.6	inactive	19	–
CC(C)(C)c1nc(N2CCN(CCCCNC(=O)c3cn4cccnc4n3)CC2)cc(C(F)(F)F)n1	–	–	36	inactive	37	0.4	93	inactive	9.2	Activity (D(2) dopamine receptor [10]): < 1%
CC(C)(C)c1nc(N2CCN(CCCCNC(=O)c3cn4nc(Cl)ccc4n3)CC2)cc(C(F)(F)F)n1	–	–	–	inactive	22	–	–	inactive	–	Activity (D(2) dopamine receptor [10]): < 1%
CN(C)Cc1cccc2nc(C(=O)NCCCCN3CCN(c4cc(C(F)(F)F)nc(C(C)(C)C)n4)CC3)cn12	–	–	11	inactive	–	–	9.7	inactive	–	Ki (D(2) dopamine receptor [14]): 245 nM; Ki (D(3) dopamine receptor [15]): 16 nM; Ki (D(3) dopamine receptor [16]): 12 nM; Ki (D(3) dopamine receptor [17]): 44 nM; Ki (D(3) dopamine receptor [18]): 12 nM; Ki (D(3) dopamine receptor [20]): 24 nM; Ki (D(2) dopamine receptor [21]): 176 nM
CC(C)(C)c1nc(N2CCN(CCCCNC(=O)c3cn4ccccc4n3)CC2)cc(C(F)(F)F)n1	–	–	–	inactive	–	0.6	435	inactive	-1.9	Ki (D(2) dopamine receptor [14]): 702 nM; Activity (D(2) dopamine receptor [10]): 0%; Ki (D(3) dopamine receptor [15]): 8.4 nM; Ki (D(3) dopamine receptor [16]): 13 nM; inhibition (D(3) dopamine receptor [22]): 40%; Ki (D(3) dopamine receptor [17]): 40 nM; inhibition (D(3) dopamine receptor [12]): < 30%; Ki (D(3) dopamine receptor [18]): 20 nM; inhibition (D(2) dopamine receptor [13]): < 30%; Ki (D(3) dopamine receptor [20]): 12 nM; Ki (D(2) dopamine receptor [21]): 148 nM
CC(C)(C)c1cc(N2CCN(CCCCNC(=O)c3cn4ccccc4n3)CC2)cc(C(C)(C)C)c1	1300	124	11	–	–	–	–	–	–	–
CN(C)Cc1c(C(=O)NCCCCN2CCN(c3cc(C(F)(F)F)nc(C(C)(C)C)n3)CC2)[nH]c2ccccc12	527	25	21	–	311	14	22	–	–	inhibition (D(3) dopamine receptor [23]): < 21%
CC(C)(C)c1nc(N2CCN(CCCCNC(=O)c3nc4ccccc4[nH]3)CC2)cc(C(F)(F)F)n1	336	4.3	78	inactive	301	8.5	35	inactive	5.6	Activity (D(2) dopamine receptor [10]): < 20%; IC50 (D(2) dopamine receptor [11]): 490 nM
CC(C)(C)c1nc(N2CCN(CCCCNC(=O)c3cn4ccncc4n3)CC2)cc(C(F)(F)F)n1	–	–	56	inactive	49	0.3	163	inactive	–	Activity (D(2) dopamine receptor [10]): < 20%; inhibition (D(3) dopamine receptor [22]): 40%; inhibition (D(3) dopamine receptor [12]): < 30%; inhibition (D(2) dopamine receptor [13]): < 30%
